As a reminder, the IC50 is the point on the concentration scale where inhibition reaches its midpoint. A high value points to weaker potency in that assay. A word on the Tm: it is the temperature at the midpoint of the melting transition.

This is an account of results in ChEMBL document CHEMBL4725371, “A Novel Redox Modulator Induces a GPX4-Mediated Cell Death That Is Dependent on Iron and Reactive Oxygen Species” (J Med Chem, 2020).

Active and inactive are the calls of the source. No cut-off for these calls is given here.

In data set [1] the test system is PANC-1. Nature of the data set: Cytotoxicity against human PANC-1 cells measured after 72 hrs by MTT assay. The format is functional, cell-based. To be noted: PANC-1, 72 h. The gist of the method:
(§1)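 Cells were kept in RPMI 1640 with 10% FBS at 37 °C, 5% CO₂, under 35 passages. Cells were seeded, attached overnight and treated with compound or DMSO for 72 h. MTT was added at 0.3 mg/mL for 3 h, then dissolved in DMSO and read as absorbance at 570 nm. IC50 was fitted from the curve. Values are mean ± sd of three independent experiments.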

Data set [2] deals with BXPC-3. Nature of the data set: Cytotoxicity against human BXPC-3 cells measured after 72 hrs by MTT assay. To be noted: BXPC-3, 72 h. The format is functional, cell-based. The gist of the method: as §1
In general terms: Tetrazolium assays rely on reduction of a dye to a coloured formazan, in cell work by metabolically active cells.

Data set [3] relates to MIA PaCa-2. Nature of the data set: Induction of reactive oxygen species in human MIA PaCa-2 cells at 10 uM measured after 1 hr by CM-H2DCFDA dye based fluorescence assay. The format is functional, cell-based. The gist of the method:
(§2)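 1.8 × 10⁴ cells per well were attached overnight, then loaded with 10 μM CM-H2DCFDA in HBSS for 40 min at 37 °C and washed. Compounds were added in HBSS. Fluorescence was read at Ex 483 / Em 530 nm. TBHP was the positive control. NAC at 3 mM was used where stated.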

In data set [4] the test system is PANC-1. The experiment in a line: Induction of reactive oxygen species in human PANC-1 cells at 10 uM measured after 1 hr by CM-H2DCFDA dye based fluorescence assay. The format is functional, cell-based. The gist of the method: as §2
Data set [5] addresses Signal transducer and activator of transcription 3 (Homo sapiens) (UniProt P40763). The experiment in a line: Inhibition of STAT3 phosphorylation in human PANC-1 cells at 1.2 to 1.8 uM measured after 4 hrs by Western blot analysis. The format is cell-based. To be noted: dose microM 1.2-1.8, time 4.0 hrs. The gist of the method: (§3)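 Cells were treated 4 h at the stated concentrations and lysed in RIPA with protease and phosphatase inhibitors. 25 μg protein was resolved on 10% SDS gels, transferred to PVDF and probed for STAT3, pSTAT3, pH2AX and GAPDH. Detection used fluorescent secondary antibodies, with normalisation to loading control.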
A general note: Immunoblotting shows a protein as a band on a membrane.

Data set [6] has the same target. Nature of the data set: Inhibition of STAT3 phosphorylation in human MIA PaCa-2 cells at 1 to 1.5 uM measured after 4 hrs by Western blot analysis. It is filed as cell-based. To be noted: dose microM 1-1.5, time 4.0 hrs. The gist of the method: as §3
Data set [7] has as its system MIA PaCa-2. Nature of the data set: Inhibition of colony formation in human MIA PaCa-2 cells at 0.4 to 0.8 uM measured after 7 to 9 days in presence of iron chelator deferasirox by crystal violet staining based assay. It is filed as functional, cell-based. To be noted: dose microM 0.4-0.8, time day 7-9. Summed up: (§4)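 Cells seeded overnight in 96-well plates at 300 cells/well (MIA PaCa-2) or 600 cells/well (BxPC-3), in RPMI 1640 with 10% FBS. Inhibitor added 1 h before compound, then continuous exposure for 7–9 days until control wells were 80–90% confluent. Stained with 0.05% crystal violet for 30 min, imaged after overnight drying and quantified.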

Data set [8] relates to MIA PaCa-2. Nature of the data set: Inhibition of colony formation in human MIA PaCa-2 cells at 0.5 uM measured after 7 to 9 days in presence of ferroptosis inhibitor liproxstatin-1 by crystal violet staining based assay. The format is functional, cell-based. To be noted: time day 7-9. Summed up:
as §4

For data set [9], the system named is MIA PaCa-2. Nature of the data set: Inhibition of colony formation in human MIA PaCa-2 cells at 0.25 to 1 uM measured after 7 to 9 days in presence of caspase-dependent apoptosis inhibitor Z-VAD by crystal violet staining based assay. The format is functional, cell-based. To be noted: dose microM 0.25-1, time day 7-9. The gist of the method: as §4
Data set [10] relates to MIA PaCa-2. The experiment in a line: Inhibition of colony formation in human MIA PaCa-2 cells at 0.4 to 0.8 uM measured after 7 to 9 days in presence of necroptosis inhibitor necrostatin-1 by crystal violet staining based assay. To be noted: dose microM 0.4-0.8, time day 7-9. It is filed as functional, cell-based. Summed up:
as §4

Data set [11] relates to MIA PaCa-2. The experiment in a line: Inhibition of colony formation in human MIA PaCa-2 cells at 0.4 to 0.8 uM measured after 7 to 9 days in presence of autophagy inhibitor chloroquine by crystal violet staining based assay. To be noted: dose microM 0.4-0.8, time day 7-9. The format is functional, cell-based. The gist of the method: as §4
For data set [12], the target named is T1, Phospholipid hydroperoxide glutathione peroxidase GPX4 (Homo sapiens) (UniProt P36969).
T1 sequence (whole entry): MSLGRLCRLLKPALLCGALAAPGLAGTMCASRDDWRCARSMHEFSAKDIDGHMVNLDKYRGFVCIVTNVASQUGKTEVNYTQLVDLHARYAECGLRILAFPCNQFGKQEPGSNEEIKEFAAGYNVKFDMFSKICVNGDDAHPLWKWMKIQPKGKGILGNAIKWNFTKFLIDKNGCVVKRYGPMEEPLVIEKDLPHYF
The experiment in a line: Binding affinity to GPX4 in human MIA PaCa-2 cells assessed as protein destabilization by measuring melting temperature at 100 uM measured after 1 hr by thermal shift assay (reference value: 60.34 degreeC). The format is cell-based.

In data set [13] the target is T1, Phospholipid hydroperoxide glutathione peroxidase GPX4 (Homo sapiens). The experiment in a line: Binding affinity to GPX4 in human PANC-1 cells assessed as protein destabilization by measuring reduction in melting temperature at 100 uM measured after 1 hr by thermal shift assay. The format is cell-based.
For data set [14], the system named is MIA PaCa-2. Nature of the data set: Down regulation of LRPPRC expression in human MIA PaCa-2 cells at 1.2 uM measured after 24 hrs by proteomics analysis. The format is functional, cell-based. The gist of the method:
(§5)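 MIA PaCa-2 cells were treated with 1.2 μM compound or DMSO for 24 h and lysed in RIPA buffer. 75 μg protein per sample was run in duplicate by TMT10plex-labelled proteomics. Abundance ratio was taken as treatment over control. Changes of at least 1.5-fold at FDR < 0.05 were scored.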

Data set [15] relates to MIA PaCa-2. The experiment in a line: Down regulation of PNPT1 expression in human MIA PaCa-2 cells at 1.2 uM measured after 24 hrs by proteomics analysis. It is filed as functional, cell-based. Summed up: as §5
The subject of data set [16] is MIA PaCa-2. The experiment in a line: Down regulation of PNPT1 expression in human MIA PaCa-2 cells at 3 times IC50 measured after 4 hrs in presence of NAC by proteomics analysis. The format is functional, cell-based.
Data set [17] can be described thus: Half life in mouse plasma at 500 uM by LC-MS/MS analysis. The format is ADME, cell-free. Particulars: 500 µM. Summed up:
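Compound (500 μM DMSO stock) was added at 1 μL per 500 μL pooled plasma. Samples were taken at 0, 0.17, 0.5, 1, 2 and 4 h and centrifuged at 3500 g for 10 min. Supernatant was run by LC-MS/MS. t1/2 came from the slope of ln(compound/internal standard peak area) against time.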

Data set [18] in a line: Plasma concentration in CD-1 mouse at 10 mg/kg, ip measured after 7 hrs by LC-MS/MS analysis. The format is ADME, organism-based. Summed up: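 CD-1 mice dosed IP at 10 mg/kg or PO at 20 mg/kg, n=2 per route. Blood taken with heparinized pipettes at 0.5, 2, 4 and 7 h and spun at 15,000 rpm for 10 min. Plasma stored at −80 °C, then measured by LC-MS/MS.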
Data set [19] in a line: Toxicity in CD-1 mouse assessed as death at 10 mg/kg, iv. The format is organism-based. To be noted: in vivo. Summed up:
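CD-1 mice given a single IV injection at 10 mg/kg, three mice per group. Blood was drawn into heparinized pipettes at 0.5, 2, 4 and 7 h for plasma LC-MS/MS. Deaths were noted over the course of the study.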

Data set [20] in a line: Drug metabolism in mouse plasma assessed as 6-[4-[(2R)-2-hydroxy-4-methyl-piperazin-1-yl]anilino]quinazoline-5,8-dione formation at 500 uM measured after 0.5 hrs by LC-MS/MS analysis. The format is ADME, cell-free. The gist of the method: (§6)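 Compound (500 μM DMSO stock, 1 μL per 500 μL) was incubated in pooled mouse plasma. Samples were taken at 0.5 h and metabolites identified by LC-MS/MS.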

A short description of data set [21]: Drug metabolism in mouse plasma assessed as 6-[4-[(3S,5R)-3,5-dihydroxy-4-methyl-piperazin-1-yl]anilino]quinazoline-5,8-dione formation at 500 uM measured after 0.5 hrs by LC-MS/MS analysis. It is filed as ADME, cell-free. The gist of the method: as §6

Sequence of Signal transducer and activator of transcription 3 (Homo sapiens) (P40763 whole entry): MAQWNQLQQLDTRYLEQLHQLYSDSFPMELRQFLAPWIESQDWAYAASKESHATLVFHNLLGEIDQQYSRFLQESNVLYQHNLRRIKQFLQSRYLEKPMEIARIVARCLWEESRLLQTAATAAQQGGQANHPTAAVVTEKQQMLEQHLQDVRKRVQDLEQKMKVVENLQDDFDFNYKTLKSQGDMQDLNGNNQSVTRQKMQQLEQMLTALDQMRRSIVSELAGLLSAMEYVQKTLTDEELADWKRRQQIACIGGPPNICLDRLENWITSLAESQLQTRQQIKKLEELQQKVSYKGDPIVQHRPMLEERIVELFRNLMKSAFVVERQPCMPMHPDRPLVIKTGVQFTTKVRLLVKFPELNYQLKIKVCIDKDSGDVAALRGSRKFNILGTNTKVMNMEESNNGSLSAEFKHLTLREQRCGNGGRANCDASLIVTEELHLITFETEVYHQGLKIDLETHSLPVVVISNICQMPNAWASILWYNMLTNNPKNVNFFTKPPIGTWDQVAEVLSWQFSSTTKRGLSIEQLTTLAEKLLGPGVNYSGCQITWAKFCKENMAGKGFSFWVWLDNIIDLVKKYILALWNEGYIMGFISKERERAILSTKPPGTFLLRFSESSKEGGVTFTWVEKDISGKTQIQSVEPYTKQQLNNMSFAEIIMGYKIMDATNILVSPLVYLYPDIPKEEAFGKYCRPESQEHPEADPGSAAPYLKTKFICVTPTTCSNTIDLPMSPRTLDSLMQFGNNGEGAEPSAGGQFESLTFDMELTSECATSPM

On to `CN1CCN(c2ccc(NC3=CC(=O)c4ncncc4C3=O)cc2)CC1`, for which the IC50 turned out to be 340 nM in data set [1] and 900 nM in data set [2]. Moreover, the result in data set [3], in data set [4], in [13], in [14], in data set [15] and in data set [16] was Active. Further, the inhibition entry in [5], in data set [6], in [9], in data set [10] and in [11] was “Active” each time. The inhibition result in data set [7] and in data set [8] was “inactive” throughout. In data set [12], the Tm was found to be 57.6 °C. In data set [17], this compound registered a t1/2 of 6 min. This compound yielded a concentration at 7 h in data set [18] of 4.5 ng/mL. Further, in data set [19], the Activity entry is “Toxic”. Besides, the Drug metabolism result in data set [20] and in data set [21] was “Metabolite_Detected” in each case.
